One data set deals with spleen. The data set is described as follows: Increase in MBP83-99 peptide-induced IL4 production in SJL/J mouse spleen cells assessed per 0.5 million cells after 24 hrs by ELISpot analysis. The format is functional, cell-based. Summed up:
(§1)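 Female SJL/J mice immunized with peptide in CFA or with peptide conjugated to reduced mannan (50 µg intradermal, days 0 and 14). Spleens taken at day 28. 5 × 10^5 cells/well were incubated 24 h at 37 °C with 10 µg/mL recall peptide on anti-IL-4-coated plates, then developed with biotin anti-IL-4, streptavidin-ALP and a colorimetric substrate. Triplicate wells. Reported as SFU/0.5 million cells minus cells-alone background.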

A short description of data set [1]: Effect on MBP83-99 peptide-induced SJL/J mouse spleen cells proliferation assessed as [3H]thymidine incorporation after 6 days. The format is tissue-based. The settings on record: 144 h. The method in brief:
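Spleen cells taken 28 days after immunization of female 6-8 week SJL/J mice with native MBP83-99 in CFA. 1 × 10^5 cells/well were cultured 1-6 days at 37 °C with recall peptide (10 µg/ml); cells alone served as background. 1 µCi [3H]thymidine was added per well, 6 h before harvest, one plate per day. Reported as mean cpm of triplicate wells, three mice per group.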
A general note: Incorporation of labelled thymidine or its analogues reports DNA synthesis.

Data set [2] is described as follows: Induction of IL4 production in SJL/J mouse spleen cells assessed as spot forming unit per 0.5 million cells by ELISpot analysis. The format is functional. The method in brief: as §1

Activity calls are given as the source filed them. No cut-off for these calls is given here. Where a SMILES comes first, the peptide text is derived from it.

Consider `CC[C@H](C)[C@H](NC(=O)[C@H](CC(N)=O)NC(=O)[C@H](CCCCN)NC(=O)[C@H](Cc1ccccc1)NC(=O)[C@H](Cc1ccccc1)NC(=O)[C@H](Cc1cnc[nH]1)NC(=O)[C@@H](NC(=O)[C@@H](NC(=O)[C@@H]1CCCN1C(=O)[C@H](CC(N)=O)NC(=O)[C@@H](N)CCC(=O)O)C(C)C)C(C)C)C(=O)N[C@H](C(=O)N[C@H](C(=O)N1CCC[C@H]1C(=O)N[C@@H](CCCNC(=N)N)C(=O)N[C@H](C(=O)N1CCC[C@H]1C(=O)O)[C@@H](C)O)[C@@H](C)O)C(C)C`, for which, in the data set with spleen, the result was inactive.

Consider `CC[C@H](C)[C@H](NC(=O)[C@H](CC(N)=O)NC(=O)[C@H](CCCCN)NC(=O)[C@H](Cc1ccccc1)NC(=O)[C@H](Cc1ccccc1)NC(=O)[C@H](Cc1c[nH]cn1)NC(=O)[C@@H](NC(=O)[C@@H](NC(=O)[C@@H]1CCCN1C(=O)[C@H](CC(N)=O)NC(=O)[C@@H](N)CCC(=O)O)C(C)C)C(C)C)C(=O)N[C@H](C(=O)N[C@H](C(=O)N1CCC[C@H]1C(=O)N[C@@H](CCCNC(=N)N)C(=O)N[C@H](C(=O)N1CCC[C@H]1C(=O)O)[C@@H](C)O)[C@@H](C)O)C(C)C`, for which the result in data set [1] was Active.

In the case of `CC[C@H](C)[C@@H]1NC(=O)[C@H](CC(N)=O)NC(=O)[C@H](C)NC(=O)[C@H](Cc2ccccc2)NC(=O)[C@H](Cc2ccccc2)NC(=O)[C@H](Cc2cnc[nH]2)NC(=O)[C@H](C(C)C)NC(=O)[C@H](C(C)C)NC(=O)[C@@H]2CCCN2C(=O)[C@H](CC(N)=O)NC(=O)[C@H](CCC(=O)O)NC(=O)[C@@H]2CCCN2C(=O)[C@H]([C@@H](C)O)NC(=O)[C@H](CCCNC(=N)N)NC(=O)[C@@H]2CCCN2C(=O)[C@H]([C@@H](C)O)NC(=O)[C@H](C(C)C)NC1=O` (cyclo(ANIVTPRTPENPVVHFF)), the Activity in data set [2] is reported as 70.

Turning to H-ENPVVHFFANIVTPRTP-OH, the result with spleen was inactive. Moreover, the Activity in data set [2] is given as 600.
